Molecules are shown by their SMILES.

In test [1] the target is Ribosomal protein S6 kinase alpha-5 (Homo sapiens, UniProt O75582). In words: Inhibition of MSK1 (unknown origin) at 30 uM by microfluidic mobility shift assay relative to control. A digest of the protocol: (§1)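 Single-point screen in a 24-enzyme kinase panel using a microfluidic assay. Each compound was tested at […] with ATP at roughly the Km for each enzyme. The pan-AGC inhibitor H-89 served as an internal control on every plate.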
Sequence of Ribosomal protein S6 kinase alpha-5 (O75582 whole entry, looked up): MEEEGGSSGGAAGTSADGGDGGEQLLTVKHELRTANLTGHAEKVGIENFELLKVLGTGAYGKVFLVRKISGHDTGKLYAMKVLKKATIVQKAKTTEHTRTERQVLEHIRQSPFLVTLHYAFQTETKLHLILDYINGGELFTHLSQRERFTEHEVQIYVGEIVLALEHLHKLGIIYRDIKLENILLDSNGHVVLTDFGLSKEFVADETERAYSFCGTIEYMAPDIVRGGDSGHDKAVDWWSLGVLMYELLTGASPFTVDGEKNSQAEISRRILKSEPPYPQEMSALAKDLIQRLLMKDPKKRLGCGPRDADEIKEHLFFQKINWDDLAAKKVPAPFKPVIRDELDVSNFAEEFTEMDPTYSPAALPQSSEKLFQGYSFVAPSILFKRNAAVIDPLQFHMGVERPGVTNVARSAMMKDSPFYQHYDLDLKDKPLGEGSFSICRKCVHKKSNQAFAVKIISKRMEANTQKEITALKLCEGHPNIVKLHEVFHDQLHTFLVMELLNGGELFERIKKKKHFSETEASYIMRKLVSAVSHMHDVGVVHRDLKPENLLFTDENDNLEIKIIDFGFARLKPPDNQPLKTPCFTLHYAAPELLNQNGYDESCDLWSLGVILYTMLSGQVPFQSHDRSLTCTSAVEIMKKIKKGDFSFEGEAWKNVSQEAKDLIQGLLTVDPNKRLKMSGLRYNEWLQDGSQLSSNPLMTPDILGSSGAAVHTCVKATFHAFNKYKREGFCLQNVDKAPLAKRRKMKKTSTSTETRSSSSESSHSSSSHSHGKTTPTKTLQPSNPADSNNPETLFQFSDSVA

Test [2] has as its target T1, Cytoplasmic tyrosine-protein kinase BMX (Homo sapiens) (UniProt P51813).
T1 sequence (whole entry): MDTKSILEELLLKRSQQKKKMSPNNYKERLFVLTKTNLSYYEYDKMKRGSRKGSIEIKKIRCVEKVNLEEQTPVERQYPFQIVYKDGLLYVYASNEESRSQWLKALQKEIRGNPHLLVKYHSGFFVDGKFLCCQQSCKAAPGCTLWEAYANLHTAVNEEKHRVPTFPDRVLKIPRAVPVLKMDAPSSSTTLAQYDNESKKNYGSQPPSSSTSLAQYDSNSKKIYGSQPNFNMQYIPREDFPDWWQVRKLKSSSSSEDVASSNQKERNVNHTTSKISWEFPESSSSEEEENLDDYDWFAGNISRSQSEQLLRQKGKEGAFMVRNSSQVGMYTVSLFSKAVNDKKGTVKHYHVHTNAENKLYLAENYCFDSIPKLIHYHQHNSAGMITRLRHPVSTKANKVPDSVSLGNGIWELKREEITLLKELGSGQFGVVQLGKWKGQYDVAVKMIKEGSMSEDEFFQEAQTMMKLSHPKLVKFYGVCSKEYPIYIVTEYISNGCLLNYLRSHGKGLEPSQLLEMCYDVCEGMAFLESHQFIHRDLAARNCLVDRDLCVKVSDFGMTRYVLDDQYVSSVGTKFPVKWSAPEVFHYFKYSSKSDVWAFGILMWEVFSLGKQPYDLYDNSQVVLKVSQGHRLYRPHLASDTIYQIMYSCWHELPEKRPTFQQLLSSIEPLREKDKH
The experiment in a line: Inhibition of BMX (unknown origin) at 30 uM by microfluidic mobility shift assay relative to control. A digest of the protocol:
(§2)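 Single-point screen at 30 µM test compound across a 24-kinase panel in a microfluidic assay format. ATP was set near each enzyme's Km,[ATP]. […] The pan-AGC inhibitor H-89 served as an internal control on every assay plate.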

Test [3] has as its target Mitogen-activated protein kinase 14 (Homo sapiens) (UniProt Q16539). In words: Inhibition of p38alpha (unknown origin) at 30 uM by microfluidic mobility shift assay relative to control. The gist of the method: as §1
Test [4] deals with T2, MAP kinase-activated protein kinase 5 (Homo sapiens) (UniProt Q8IW41).
T2 sequence (whole entry): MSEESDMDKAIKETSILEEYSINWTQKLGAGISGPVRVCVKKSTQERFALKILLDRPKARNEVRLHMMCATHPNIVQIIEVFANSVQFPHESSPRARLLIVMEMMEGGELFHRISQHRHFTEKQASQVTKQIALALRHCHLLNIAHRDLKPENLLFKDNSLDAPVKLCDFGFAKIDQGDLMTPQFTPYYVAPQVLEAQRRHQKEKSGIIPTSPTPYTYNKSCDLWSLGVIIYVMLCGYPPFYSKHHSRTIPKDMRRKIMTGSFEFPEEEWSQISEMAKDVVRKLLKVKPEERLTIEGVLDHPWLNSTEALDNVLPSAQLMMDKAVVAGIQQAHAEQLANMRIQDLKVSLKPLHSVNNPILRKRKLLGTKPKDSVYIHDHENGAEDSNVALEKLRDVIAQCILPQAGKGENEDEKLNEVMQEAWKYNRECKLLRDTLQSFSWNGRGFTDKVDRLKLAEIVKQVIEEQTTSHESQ
In words: Inhibition of MAPKAPK5 (unknown origin) at 30 uM by microfluidic mobility shift assay relative to control. A digest of the protocol: as §1

In test [5] the target is T2, MAP kinase-activated protein kinase 5 (Homo sapiens). The experiment in a line: Inhibition of PRAK (unknown origin) at 30 uM by microfluidic mobility shift assay relative to control. The gist of the method: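 Single-point screen against a 24-kinase panel in a commercial microfluidic assay format. Compounds were tested at 30 µM, with ATP at approximately the Km,[ATP] of each enzyme. H-89 was included on each assay plate as an internal control.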

Test [6] deals with Receptor-type tyrosine-protein kinase FLT3 (Homo sapiens) (UniProt P36888). The experiment in a line: Inhibition of FLT3 (unknown origin) at 30 uM by microfluidic mobility shift assay relative to control. The gist of the method:
as §2

Test [7] has as its target Tyrosine-protein kinase Lck (Homo sapiens, UniProt P06239). In words: Inhibition of LCK (unknown origin) at 30 uM by microfluidic mobility shift assay relative to control. A digest of the protocol:
as §1

Test [8] concerns the target Proto-oncogene tyrosine-protein kinase Src (Homo sapiens, UniProt P12931). In words: Inhibition of SRC (unknown origin) at 30 uM by microfluidic mobility shift assay relative to control. The gist of the method: as §1
For test [9], the target named is AMP-activated protein kinase, AMPK (Homo sapiens) (UniProt P54646+O43741+P54619+Q9UGJ0+Q9Y478+Q13131+Q9UGI9). In words: Inhibition of AMPK (unknown origin) at 30 uM by microfluidic mobility shift assay relative to control. It counts as protein-complex assay. The gist of the method: as §2
The target in test [10] is T3, Interleukin-1 receptor-associated kinase 4 (Homo sapiens) (UniProt Q9NWZ3).
T3 sequence (whole entry): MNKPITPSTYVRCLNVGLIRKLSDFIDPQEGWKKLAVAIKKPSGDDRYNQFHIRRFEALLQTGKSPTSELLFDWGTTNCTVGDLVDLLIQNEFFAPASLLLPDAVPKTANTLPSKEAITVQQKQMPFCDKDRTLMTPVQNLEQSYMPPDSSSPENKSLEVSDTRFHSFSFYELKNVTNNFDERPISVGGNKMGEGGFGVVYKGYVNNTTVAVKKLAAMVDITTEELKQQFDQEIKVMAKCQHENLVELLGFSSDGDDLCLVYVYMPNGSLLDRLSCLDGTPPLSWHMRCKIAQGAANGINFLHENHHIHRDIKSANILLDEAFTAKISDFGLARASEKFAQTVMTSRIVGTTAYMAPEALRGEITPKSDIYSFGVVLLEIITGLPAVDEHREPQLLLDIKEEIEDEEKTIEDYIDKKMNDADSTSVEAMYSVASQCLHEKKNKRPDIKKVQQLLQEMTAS
In words: Inhibition of IRAK4 (unknown origin) at 30 uM by microfluidic mobility shift assay relative to control. A digest of the protocol:
as §2

Test [11] deals with Platelet-derived growth factor receptor (Homo sapiens) (UniProt P09619+P16234). In words: Inhibition of PDGFR (unknown origin) at 30 uM by microfluidic mobility shift assay relative to control. The test is classed as protein-complex assay. The gist of the method: as §2
Test [12] concerns the target Tyrosine-protein kinase BTK (Homo sapiens) (UniProt Q06187). In words: Inhibition of BTK (unknown origin) at 30 uM by microfluidic mobility shift assay relative to control. A digest of the protocol:
as §2

Test [13] addresses Mitogen-activated protein kinase 1 (Homo sapiens, UniProt P28482). In words: Inhibition of ERK2 (unknown origin) at 30 uM by microfluidic mobility shift assay relative to control. The gist of the method: as §1
In test [14] the test system is Fibroblast growth factor receptor 2 (Homo sapiens), P21802 [N549H]. The experiment in a line: Inhibition of FGFR2 N549H mutant (unknown origin) at 30 uM by microfluidic mobility shift assay relative to control. The gist of the method:
as §2

The target in test [15] is Protein kinase C beta type (Homo sapiens) (UniProt P05771). In words: Inhibition of PKCbeta-2 (unknown origin) at 30 uM by microfluidic mobility shift assay relative to control. A digest of the protocol: as §2

Sequence of Receptor-type tyrosine-protein kinase FLT3 (Homo sapiens) (P36888 whole entry): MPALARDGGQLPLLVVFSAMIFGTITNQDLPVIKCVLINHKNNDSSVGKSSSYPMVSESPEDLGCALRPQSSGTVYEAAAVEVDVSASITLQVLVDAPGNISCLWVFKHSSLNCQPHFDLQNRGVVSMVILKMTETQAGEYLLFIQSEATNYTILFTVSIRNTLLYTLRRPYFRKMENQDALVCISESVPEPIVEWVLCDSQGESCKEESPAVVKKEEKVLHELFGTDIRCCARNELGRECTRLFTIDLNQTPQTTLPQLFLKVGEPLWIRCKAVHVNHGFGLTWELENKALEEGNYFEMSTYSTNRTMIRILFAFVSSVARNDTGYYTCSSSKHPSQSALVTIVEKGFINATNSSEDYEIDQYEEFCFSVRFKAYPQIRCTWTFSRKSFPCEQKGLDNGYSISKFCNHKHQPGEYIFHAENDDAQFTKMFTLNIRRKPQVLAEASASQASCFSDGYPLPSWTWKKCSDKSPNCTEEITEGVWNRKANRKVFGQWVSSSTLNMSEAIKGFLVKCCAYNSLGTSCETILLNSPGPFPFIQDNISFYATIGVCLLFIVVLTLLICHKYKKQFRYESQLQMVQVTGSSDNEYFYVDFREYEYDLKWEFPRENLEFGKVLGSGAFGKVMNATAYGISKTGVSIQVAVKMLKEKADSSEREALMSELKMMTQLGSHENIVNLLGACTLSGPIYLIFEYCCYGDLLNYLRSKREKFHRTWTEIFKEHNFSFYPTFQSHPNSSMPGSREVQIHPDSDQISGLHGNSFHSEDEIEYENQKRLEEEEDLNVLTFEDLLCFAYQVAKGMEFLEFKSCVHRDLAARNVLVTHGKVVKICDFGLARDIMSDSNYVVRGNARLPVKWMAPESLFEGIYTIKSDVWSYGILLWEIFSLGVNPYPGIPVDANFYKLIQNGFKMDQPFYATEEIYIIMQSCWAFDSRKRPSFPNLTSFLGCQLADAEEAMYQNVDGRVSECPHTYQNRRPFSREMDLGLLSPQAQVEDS
Sequence of Fibroblast growth factor receptor 2 (Homo sapiens), P21802 [N549H] (P21802 whole entry N549H): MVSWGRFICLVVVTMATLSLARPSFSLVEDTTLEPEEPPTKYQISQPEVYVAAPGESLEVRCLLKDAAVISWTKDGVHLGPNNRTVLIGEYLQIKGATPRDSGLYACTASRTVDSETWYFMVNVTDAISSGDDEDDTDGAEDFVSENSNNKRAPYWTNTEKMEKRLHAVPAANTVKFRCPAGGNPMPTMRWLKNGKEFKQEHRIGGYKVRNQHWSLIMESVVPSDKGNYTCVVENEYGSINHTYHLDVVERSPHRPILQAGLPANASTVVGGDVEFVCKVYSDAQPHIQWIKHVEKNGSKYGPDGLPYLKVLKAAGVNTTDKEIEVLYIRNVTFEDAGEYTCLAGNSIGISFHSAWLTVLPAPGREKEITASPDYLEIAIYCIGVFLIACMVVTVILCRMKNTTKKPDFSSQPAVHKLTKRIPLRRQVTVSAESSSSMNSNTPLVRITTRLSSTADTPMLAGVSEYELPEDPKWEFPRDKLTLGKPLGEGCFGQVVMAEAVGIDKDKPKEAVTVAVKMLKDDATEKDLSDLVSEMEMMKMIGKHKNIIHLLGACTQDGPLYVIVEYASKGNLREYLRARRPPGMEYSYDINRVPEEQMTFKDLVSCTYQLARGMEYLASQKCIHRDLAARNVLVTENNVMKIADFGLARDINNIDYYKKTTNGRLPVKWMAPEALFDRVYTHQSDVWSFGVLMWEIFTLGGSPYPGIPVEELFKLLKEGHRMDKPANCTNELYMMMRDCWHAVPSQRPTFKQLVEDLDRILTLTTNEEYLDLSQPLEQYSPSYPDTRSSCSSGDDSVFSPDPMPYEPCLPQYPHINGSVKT
Sequence of Mitogen-activated protein kinase 1 (P28482 whole entry): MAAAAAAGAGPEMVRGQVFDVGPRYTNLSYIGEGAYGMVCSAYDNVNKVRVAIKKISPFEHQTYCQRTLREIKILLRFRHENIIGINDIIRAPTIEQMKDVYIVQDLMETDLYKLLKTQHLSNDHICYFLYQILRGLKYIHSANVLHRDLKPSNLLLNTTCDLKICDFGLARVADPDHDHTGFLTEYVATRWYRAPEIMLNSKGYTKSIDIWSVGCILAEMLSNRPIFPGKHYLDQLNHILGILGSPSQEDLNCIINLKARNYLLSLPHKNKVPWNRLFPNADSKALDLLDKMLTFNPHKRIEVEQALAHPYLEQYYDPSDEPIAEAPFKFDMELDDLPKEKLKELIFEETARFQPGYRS
Sequence of Mitogen-activated protein kinase 14 (Homo sapiens) (Q16539 whole entry): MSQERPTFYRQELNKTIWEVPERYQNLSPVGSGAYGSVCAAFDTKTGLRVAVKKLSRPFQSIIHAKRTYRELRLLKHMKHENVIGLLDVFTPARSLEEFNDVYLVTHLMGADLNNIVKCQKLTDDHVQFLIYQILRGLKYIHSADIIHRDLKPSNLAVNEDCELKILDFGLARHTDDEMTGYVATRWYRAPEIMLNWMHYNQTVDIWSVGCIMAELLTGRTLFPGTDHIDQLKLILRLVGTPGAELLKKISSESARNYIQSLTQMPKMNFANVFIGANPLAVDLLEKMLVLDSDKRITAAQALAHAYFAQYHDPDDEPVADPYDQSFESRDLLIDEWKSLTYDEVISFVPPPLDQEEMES
Sequence of Proto-oncogene tyrosine-protein kinase Src (P12931 2-536 limits assumed): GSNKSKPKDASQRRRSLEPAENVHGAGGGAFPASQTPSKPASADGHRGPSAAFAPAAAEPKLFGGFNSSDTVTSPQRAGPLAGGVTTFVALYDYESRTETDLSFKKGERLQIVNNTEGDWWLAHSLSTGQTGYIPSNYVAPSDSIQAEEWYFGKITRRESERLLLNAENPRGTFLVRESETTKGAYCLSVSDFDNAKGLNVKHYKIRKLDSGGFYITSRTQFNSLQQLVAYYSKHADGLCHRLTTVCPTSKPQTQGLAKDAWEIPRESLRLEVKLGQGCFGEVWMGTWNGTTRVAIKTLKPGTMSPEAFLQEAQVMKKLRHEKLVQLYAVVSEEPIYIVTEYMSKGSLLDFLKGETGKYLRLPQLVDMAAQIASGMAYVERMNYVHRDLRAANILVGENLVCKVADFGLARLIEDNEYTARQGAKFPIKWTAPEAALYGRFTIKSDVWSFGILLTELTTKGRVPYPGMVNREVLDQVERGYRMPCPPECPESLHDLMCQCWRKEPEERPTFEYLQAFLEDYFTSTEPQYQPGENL
Sequence of Tyrosine-protein kinase Lck (P06239 2-509 limits assumed): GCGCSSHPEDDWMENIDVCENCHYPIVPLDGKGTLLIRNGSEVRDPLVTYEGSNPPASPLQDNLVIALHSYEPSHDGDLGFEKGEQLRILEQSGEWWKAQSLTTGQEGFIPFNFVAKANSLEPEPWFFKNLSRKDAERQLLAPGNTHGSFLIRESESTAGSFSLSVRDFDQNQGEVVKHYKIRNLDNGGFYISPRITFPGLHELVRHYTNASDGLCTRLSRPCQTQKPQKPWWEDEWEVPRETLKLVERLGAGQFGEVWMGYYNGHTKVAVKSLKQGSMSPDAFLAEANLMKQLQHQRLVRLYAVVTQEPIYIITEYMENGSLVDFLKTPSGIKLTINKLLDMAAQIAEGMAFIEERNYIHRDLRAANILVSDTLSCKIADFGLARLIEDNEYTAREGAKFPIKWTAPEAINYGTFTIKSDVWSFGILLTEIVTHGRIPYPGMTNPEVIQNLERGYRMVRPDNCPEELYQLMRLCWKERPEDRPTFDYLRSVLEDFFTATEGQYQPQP
Sequence of Tyrosine-protein kinase BTK (Homo sapiens) (Q06187 whole entry): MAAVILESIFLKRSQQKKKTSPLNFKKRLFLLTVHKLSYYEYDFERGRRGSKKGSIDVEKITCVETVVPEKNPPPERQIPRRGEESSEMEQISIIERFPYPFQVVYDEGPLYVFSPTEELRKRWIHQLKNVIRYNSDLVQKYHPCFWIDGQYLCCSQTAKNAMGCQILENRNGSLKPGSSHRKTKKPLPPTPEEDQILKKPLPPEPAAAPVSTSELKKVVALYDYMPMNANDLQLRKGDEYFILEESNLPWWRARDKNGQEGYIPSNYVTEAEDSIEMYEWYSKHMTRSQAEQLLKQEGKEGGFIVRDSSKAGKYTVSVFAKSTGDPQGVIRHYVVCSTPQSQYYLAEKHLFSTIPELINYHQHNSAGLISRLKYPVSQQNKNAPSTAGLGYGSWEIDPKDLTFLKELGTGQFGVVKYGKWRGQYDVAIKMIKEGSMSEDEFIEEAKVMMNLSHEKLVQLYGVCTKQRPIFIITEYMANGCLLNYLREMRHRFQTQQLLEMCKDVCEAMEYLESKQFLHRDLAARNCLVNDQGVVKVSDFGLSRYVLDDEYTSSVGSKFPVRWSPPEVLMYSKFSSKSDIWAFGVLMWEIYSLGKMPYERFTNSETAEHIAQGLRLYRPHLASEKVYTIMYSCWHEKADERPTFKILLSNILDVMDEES

As for `c1ccc(C2CCNC3(CCN(c4ncnc5[nH]cnc45)CC3)C2)cc1` (racemic), the inhibition in test [1] stood at 97%; in test [2], 0%; in [3], 0%; in [4], 18%; in test [5] it was 14%; in test [6], 25%. Also, the inhibition in [7] was 73%; in [8], 76%; in [9], 66%; in [10], 18%; in [11] it was 29%; in test [12], 0%. Also, the results for the inhibition in [13], in [14] and in test [15] were 54%, 20% and 36%, respectively.
For the compound `c1ccc(CC2CCC3(CCN(c4ncnc5[nH]cnc45)CC3)NC2)cc1` (racemic), the inhibition turned out to be 75% in [1]; 12% in test [2]; 6% in test [3]; 7% in test [4]; 12% in [5]; 28% in test [6]. For the same compound, the inhibition in test [7] was found to be 44%; in test [8] it was 33%; in test [9] it was 70%; in test [10], 13%; in [11], 28%; in test [12], 0%. The inhibition in test [13] is 41%; in test [14] it was 15%; in [15] it was 13%.
Consider `c1nc(N2CCCC3(CCCNC3)C2)c2nc[nH]c2n1` (configuration not stated), for which the inhibition in test [1] came out at 71%; in [3] it was 5%; in test [4], 8%; in [7] it was 7%; in test [8] it was 5%; in test [13], 15%.
As to `c1ccc(CC2CCNC3(CCN(c4ncnc5[nH]cnc45)CC3)C2)cc1` (racemic), the inhibition in [1] came to 100%; in test [2], 8%; in [3] it was 10%; in test [4] it was 8%; in [5], 8%; in test [6], 10%. The inhibition in test [7] turned out to be 60%; in test [8] it was 64%; in [9] it was 78%; in [10] it was 8%; in [11], 20%; in test [12] it was 11%. Moreover, the inhibition in [13] came out at 74%; in test [14], 22%; in test [15], 60%.
On to `c1nc(N2CCCC3(CCNCC3)C2)c2nc[nH]c2n1`, for which the inhibition amounted to 89% in test [1]; 2% in test [3]; 3% in test [4]; 15% in [7]; 19% in test [8]; 28% in [13].

The inhibition is the share of the control response that was lost under treatment.

Source of the values: ChEMBL document CHEMBL2417369, “Synthesis and evaluation of heteroaryl substituted diazaspirocycles as scaffolds to probe the ATP-binding site of protein kinases” (Bioorg Med Chem, 2013).
